Laboratory results: PubChem BioAssay AID449755 (Broad Institute, 2010)
Results filed as inconclusive are left out. Activity calls are given as the source filed them.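 Rule for the calls: active = compounds raising caspase signal whose fitted AC50 is at most ten times the top tested dose; inconclusive = flat fit with 30 to 70% activity, or failed fit; inactive = the rest.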

System: HMC 1-8 low-A1 cells, caspase-3/7 luminescence, 3 h
Assay: caspase activation in low-A1 HMC 1-8 cells, dose response, counter-screen for A1 inhibitor project, cell-based, caspase luminescence (AID 449755)
In short: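 Test system: low-A1 HMC 1-8 human cancer cell line; Input: 2500 cells/well; Buffer or medium: RPMI-1640 growth medium with 10% FBS; Compound: pin-transferred compound; Times: 3 h compound exposure, 37 °C/5% CO2, 1 h room-temperature detection; Measured by: caspase-3/7 DEVD luminescence; Evaluation: caspase-3/7 activation, marking off-target non-A1 activity.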

CCc1ccc(NC(=O)c2nc(S(=O)(=O)Cc3ccccc3)ncc2Cl)cc1
AC50: > 35 µM (inactive)

COc1cc(-c2cc(-c3ccccc3)nc(SCC(=O)Nc3nccs3)c2C#N)cc(OC)c1OC
AC50: > 35 µM (inactive)

CCc1nnc(NC(=O)c2nc(S(=O)(=O)Cc3ccccc3)ncc2Cl)s1
AC50: > 35 µM (inactive)

COc1ccc(C[C@H]2NC[C@H](O)[C@H]2OC(C)=O)cc1
AC50: 1.09 µM

CCOCCCNC(=O)c1ccc2c(c1)N=C(CC)c1cc(Br)ccc1S2
AC50: > 35 µM (inactive)

COc1ccccc1-c1cn[nH]c1-c1ccc(OCc2ccccc2)cc1O
AC50: > 35 µM (inactive)

O=C(Nc1ccc2oc(-c3ccccc3)nc2c1)c1ccccc1F
AC50: > 35 µM (inactive)

CC(=O)OC(C)(C)/C=C/C(=O)[C@](C)(O)C1[C@H](O)C[C@@]2(C)C3CC=C4C(C[C@H](O)C(=O)C4(C)C)[C@]3(C)C(=O)C[C@]12C (stereo partly specified)
AC50: > 35 µM (inactive)

C=C1/C=C(\C)[C@](C)(O)C[C@H](O)CC(=O)[C@H](O)[C@@H](O)[C@H](C)C[C@H](C)OC(=O)/C(C)=C/CC/C=C/[C@@H]2O[C@H]2C[C@H](C)C1
AC50: > 35 µM (inactive)

CC1(C)C[C@H](O)[C@]2(CO)[C@H](O)C[C@]3(C)C(=CCC4[C@@]5(C)CC[C@H](O)C(C)(C)C5CC[C@]43C)[C@@H]2C1 (stereo partly specified)
AC50: > 35 µM (inactive)

Cc1ccc(C(=O)COC(=O)c2ccc3c(c2)C(=O)N(c2cccc4ncccc24)C3=O)cc1
AC50: 24.3 µM

CC(C)c1ccc2[nH]c(O)c(N=NC(=O)c3cccc(S(=O)(=O)Nc4ccc(Cl)cc4)c3)c2c1
AC50: > 35 µM (inactive)

Cc1ccc(N(Cc2cc(=O)[nH]c3ccccc23)C(=O)CCl)cc1
AC50: > 35 µM (inactive)

COc1ccc(S(=O)(=O)N2CC(O)CC2C(=O)OCC(=O)Nc2ccc(Cl)cn2)cc1 (stereo unspecified)
AC50: > 35 µM (inactive)

COc1ccc(NC(=O)c2cccc3c2C(=O)c2ccc(-c4ccc(F)cc4OCc4ccccc4)cc2S3(=O)=O)cc1
AC50: > 35 µM (inactive)

O=C(COc1ccccc1[N+](=O)[O-])Nc1ccc(NC(=O)c2cc3ccccc3o2)cc1
AC50: 9.07 µM

Cc1cccc(NC(=O)/C(C#N)=C/c2cn(CC(=O)NCc3ccco3)c3ccccc23)c1
AC50: > 35 µM (inactive)

O=C(N=Nc1c(O)[nH]c2ccc([N+](=O)[O-])cc12)c1cc(-c2ccccc2Cl)nc2ccccc12
AC50: > 35 µM (inactive)

CC1=NNC(=O)/C1=C\c1cn(-c2ccccc2)nc1-c1ccccc1
AC50: > 35 µM (inactive)

O=C(CCl)N=c1sccn1Cc1ccccc1Cl
AC50: > 35 µM (inactive)

O=C(Cn1c(C(F)(F)F)nc2ccccc21)N=Nc1c(O)[nH]c2ccc(Br)cc12
AC50: 32.3 µM

COc1cc(C(=O)Nc2cc3c(cc2N2CCCCC2)n(C)c(=O)n3C)cc(OC)c1OC
AC50: > 35 µM (inactive)

COc1ccccc1C(=O)Nc1ccnn1C1CCN(Cc2cn(C)c3ccccc23)CC1
AC50: > 35 µM (inactive)

COc1cc(NC(=O)c2ccccc2)c(OC)cc1NC(=O)Cc1ccc(Br)cc1
AC50: > 35 µM (inactive)

Cc1ccc(C(=O)/C=C/C(=O)c2ccc(C)cc2)cc1
AC50: > 35 µM (inactive)

COc1ccc(C2CC(c3c(O)cc(C)oc3=O)=NCCS2)c(OC)c1 (stereo unspecified)
AC50: > 35 µM (inactive)

Cc1nn(Cc2ccc(Cl)cc2Cl)c(C)c1NC(=O)Cn1nc([N+](=O)[O-])c(Cl)c1C
AC50: > 35 µM (inactive)

COCc1cc(C)nc(SCC(=O)Nc2nc(C)cs2)c1C#N
AC50: > 35 µM (inactive)

Oc1[nH]c2ccc(Br)cc2c1N=NC(=S)Nc1ccc(F)cc1
AC50: > 35 µM (inactive)

CC1CC(C)CN(C(=O)c2ccc(-c3ccc([N+](=O)[O-])cc3)o2)C1 (stereo unspecified)
AC50: > 35 µM (inactive)

CCCCN1C(=O)/C(=C2/Sc3ccccc3N2C)S/C1=N\c1ncn[nH]1
AC50: > 35 µM (inactive)
